Data reported in ChEMBL document CHEMBL1134340, “GnRH antagonists: a new generation of long acting analogues incorporating p-ureido-phenylalanines at positions 5 and 6” (J Med Chem, 2001).
Values after ≈ are worked out from the molar mass of the structure shown.

Assays:
Rattus norvegicus [1] = organism: Rattus norvegicus; assay: Compound was tested for inhibition of Leutenizing hormone release at 96 hours (very long duration) in castrated male rat assay; format: functional; set-up: concentration or dose not given beside the values
In short: (§1)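 Male Sprague-Dawley rats (180-200 g), castrated under ether 10 days earlier, 5 per group. 50 µg/rat given sc in 100 µL 40 mM phosphate buffer with 0.1% BSA and 0.6% DMSO; acyline run as internal standard. Tail blood taken predose and at 24, 48, 72, 96 (sometimes 120) h; plasma LH by RIA. Duration classed by >80% LH inhibition at each time.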

[2] = biological target: T1, Gonadotropin-releasing hormone receptor (Homo sapiens, UniProt P30968); assay: Antagonism of human GnHR receptor, determined in a reporter gene assay in HEK293 cells; format: functional, cell-based
T1 sequence (P30968 whole entry): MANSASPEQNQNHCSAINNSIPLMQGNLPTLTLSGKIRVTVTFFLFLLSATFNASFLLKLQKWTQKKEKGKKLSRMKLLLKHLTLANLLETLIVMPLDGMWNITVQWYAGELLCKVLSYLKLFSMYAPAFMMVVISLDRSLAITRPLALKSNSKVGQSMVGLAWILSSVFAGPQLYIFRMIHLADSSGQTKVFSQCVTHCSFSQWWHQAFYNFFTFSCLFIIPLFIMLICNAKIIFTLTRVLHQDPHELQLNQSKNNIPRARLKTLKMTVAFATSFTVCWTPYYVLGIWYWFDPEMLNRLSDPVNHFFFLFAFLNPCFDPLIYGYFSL
In short: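 HEK293 cells stably expressing cloned human GnRH receptor plus luciferase reporter under LH alpha subunit promoter, plated 24 h before assay. Compound in 1% DMSO added 10 min at 37 °C, then GnRH at 3 nM final; 5 h incubation, luciferase luminescence read. Six concentrations in duplicate; blank-subtracted cps as % of GnRH control; mean of two determinations.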

Rattus norvegicus [3] = organism: Rattus norvegicus; assay: Compound was tested for histamine release at a concentration of 300 ug/mL; format: functional
In short: (§2)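 Sprague-Dawley rat peritoneal mast cells, Percoll-purified, in heparinized balanced salt solution with albumin, pH 7.2. Cells exposed to compound or vehicle for 2 min at 37 °C. Supernatant histamine measured spectrofluorometrically after o-phthalaldehyde derivatization; pellets lysed for retained histamine. Reported as % of total histamine released, corrected for spontaneous release in vehicle.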

Rattus norvegicus [4] = organism: Rattus norvegicus; assay: Effective dose for histamine release was determined; format: functional
In short: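 ED50 for histamine release calculated from % release values across concentrations in rat peritoneal mast cell assay (2 min, 37 °C, o-phthalaldehyde fluorometric read-out, corrected for vehicle release).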

Rattus norvegicus [5] = organism: Rattus norvegicus; assay: Compound was tested for histamine release at a concentration of 100 ug/mL; format: functional; in short: as §2
[6] = biological target: T1, Gonadotropin-releasing hormone receptor; assay: Competitive antagonism of GnRH-induced response in the reporter gene assay; format: functional; settings: for Kb: read-out: pA2 (converted)
In short: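 Same HEK293 human GnRH receptor luciferase reporter cells. Seven-point GnRH curve (10 µM to 10 pM final) run in duplicate without or with four to five increasing compound concentrations (10 min preincubation, 37 °C), then 5 h and luminescence. GnRH EC50 at each level by four-parameter logistic fit, giving pA2; mean of two determinations in duplicate.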

Rattus norvegicus [7] = organism: Rattus norvegicus; assay: Compound was tested for inhibition of Leutenizing hormone release at 24 hours (short duration) in castrated male rat assay; format: functional; set-up: concentration or dose not given beside the values; in short: as §1
Rattus norvegicus [8] = organism: Rattus norvegicus; assay: Compound was tested for inhibition of Leutenizing hormone release at 48 hours (intermediate duration) in castrated male rat assay; format: functional; set-up: concentration or dose not given beside the values; in short: as §1
Rattus norvegicus [9] = organism: Rattus norvegicus; assay: Compound was tested for histamine release at a concentration of 30 ug/mL; format: functional; in short: as §2
Rattus norvegicus [10] = organism: Rattus norvegicus; assay: Compound was tested for inhibition of Leutenizing hormone release at 72 hours (long duration) in castrated male rat assay; format: functional; set-up: concentration or dose not given beside the values; in short: as §1

| SMILES | Inhibition (Rattus norvegicus [1]) | HR (Rattus norvegicus [3]) | HR (Rattus norvegicus [5]) | HR (Rattus norvegicus [9]) | also measured |
| --- | --- | --- | --- | --- | --- |
| CC(=O)N[C@H](Cc1ccc2ccccc2c1)C(=O)N[C@H](Cc1ccc(Cl)cc1)C(=O)N[C@H](Cc1cccnc1)C(=O)N[C@@H](CO)C(=O)N[C@@H](Cc1ccc(NC(=O)[C@H]2CC(=O)NC(=O)N2)cc1)C(=O)N[C@H](Cc1ccc(NC(N)=O)cc1)C(=O)N[C@@H](CC(C)C)C(=O)N[C@@H](CCCCNC(C)C)C(=O)N1CCC[C@H]1C(=O)N[C@H](C)C(N)=O | >80% | 68% | 54% |  | IC50 ([2]; hek293): 3 nM; ED50 (Rattus norvegicus [4]): 170 µg/mL (≈ 104 µM); pA2 [6]: 8.8 |
| CC(=O)Nc1ccc(C[C@@H](NC(=O)[C@H](CCNC(N)=O)NC(=O)[C@H](CO)NC(=O)[C@@H](Cc2cccnc2)NC(=O)[C@@H](Cc2ccc(Cl)cc2)NC(=O)[C@@H](Cc2ccc3ccccc3c2)NC(C)=O)C(=O)N[C@@H](CC(C)C)C(=O)N[C@@H](CCCCNC(C)C)C(=O)N2CCC[C@H]2C(=O)N[C@H](C)C(N)=O)cc1 |  |  |  |  | Inhibition (Rattus norvegicus [7]): >80% |
| CC(=O)Nc1ccc(C[C@H](NC(=O)[C@H](CO)NC(=O)[C@@H](Cc2cccnc2)NC(=O)[C@@H](Cc2ccc(Cl)cc2)NC(=O)[C@@H](Cc2ccc3ccccc3c2)NC(C)=O)C(=O)N[C@H](Cc2ccc(NC(=O)[C@@H]3CC(=O)NC(=O)N3)cc2)C(=O)N[C@@H](CC(C)C)C(=O)N[C@@H](CCCCNC(C)C)C(=O)N2CCC[C@H]2C(=O)N[C@H](C)C(N)=O)cc1 |  |  | 64% | 17% | Inhibition (Rattus norvegicus [8]): >80% |
| CC(=O)N[C@H](Cc1ccc2ccccc2c1)C(=O)N[C@H](Cc1ccc(Cl)cc1)C(=O)N[C@H](Cc1cccnc1)C(=O)N[C@@H](CO)C(=O)N[C@@H](Cc1ccc(NC(=O)[C@H]2CC(=O)NC(=O)N2)cc1)C(=O)N[C@H](Cc1ccc(NC(=O)[C@H]2CC(=O)NC(=O)N2)cc1)C(=O)N[C@@H](CC(C)C)C(=O)N[C@@H](CCCCNC(C)C)C(=O)N1CCC[C@H]1C(=O)N[C@H](C)C(N)=O | >80% | 64% | 69% |  | IC50 ([2]; hek293): 7.7 nM; pA2 [6]: 9 |
| CNC(=O)NCc1ccc(C[C@@H](NC(=O)[C@H](Cc2ccc(NC(=O)[C@@H]3CC(=O)NC(=O)N3)cc2)NC(=O)[C@H](CO)NC(=O)[C@@H](Cc2cccnc2)NC(=O)[C@@H](Cc2ccc(Cl)cc2)NC(=O)[C@@H](Cc2ccc3ccccc3c2)NC(C)=O)C(=O)N[C@@H](CC(C)C)C(=O)N[C@@H](CCCCNC(C)C)C(=O)N2CCC[C@H]2C(=O)N[C@H](C)C(N)=O)cc1 | >80% | 67% | 56% |  |  |
| CC(=O)N[C@H](Cc1ccc2ccccc2c1)C(=O)N[C@H](Cc1ccc(Cl)cc1)C(=O)N[C@H](Cc1cccnc1)C(=O)N[C@@H](CO)C(=O)N[C@@H](Cc1ccc(NC(=O)[C@@H]2CC(=O)NC(=O)N2)cc1)C(=O)N[C@H](Cc1ccc(CNC(N)=O)cc1)C(=O)N[C@@H](CC(C)C)C(=O)N[C@@H](CCCCNC(C)C)C(=O)N1CCC[C@H]1C(=O)N[C@H](C)C(N)=O | >80% | 64% | 48% | 21% |  |
| CC(=O)Nc1ccc(C[C@H](NC(=O)[C@H](CO)NC(=O)[C@@H](Cc2cccnc2)NC(=O)[C@@H](Cc2ccc(Cl)cc2)NC(=O)[C@@H](Cc2ccc3ccccc3c2)NC(C)=O)C(=O)N[C@H](Cc2ccc(NC(C)=O)cc2)C(=O)N[C@@H](CC(C)C)C(=O)N[C@@H](CCCCNC(C)C)C(=O)N2CCC[C@H]2C(=O)N[C@H](C)C(N)=O)cc1 [ACYLINE] |  | 87% | 56% | 43% | IC50 [2]: 6.8 nM; Inhibition (Rattus norvegicus [10]): >80%; ED50 (Rattus norvegicus [4]): 66 µg/mL (≈ 43 µM); Kb [6]: 2.51 nM |
| CCNC(=O)Nc1ccc(C[C@H](NC(=O)[C@H](CO)NC(=O)[C@@H](Cc2cccnc2)NC(=O)[C@@H](Cc2ccc(Cl)cc2)NC(=O)[C@@H](Cc2ccc3ccccc3c2)NC(C)=O)C(=O)N[C@H](Cc2ccc(NC(=O)NCC)cc2)C(=O)N[C@@H](CC(C)C)C(=O)N[C@@H](CCCCNC(C)C)C(=O)N2CCC[C@H]2C(=O)N[C@H](C)C(N)=O)cc1 |  |  |  |  | IC50 [2]: 5 nM; Inhibition (Rattus norvegicus [7]): >80%; Kb [6]: 1.26 nM |
